Results from different studies.
Kir1 channel protein: Kir1 channel protein (Aedes aegypti, UniProt L0EQS9)
BTK: Tyrosine-protein kinase BTK (BTK, Homo sapiens, UniProt Q06187)
MMP14: Matrix metalloproteinase-14 (MMP14, Homo sapiens, UniProt P50281)
TGM2: Protein-glutamine gamma-glutamyltransferase (TGM2, Homo sapiens, UniProt P21980)

SMILES	target	test	setting	IC50 [µM]
O=S(=O)(c1ccc(F)cc1)N1CCN(c2ccnc(NCc3ccncc3)c2)CC1	Kir1 channel protein	ion flux, inhibitor		4 to 9
COc1ccc(F)cc1C(=O)NCc1ccc(-c2nn([C@@H](C)C(F)(F)F)c(N)c2C(N)=O)cc1	Tyrosine-protein kinase BTK (BTK, Homo sapiens, UniProt Q06187, C481G)	phosphorylation in cells, inhibitor		0.0139
N#CN1C[C@H](n2nc(-c3ccc(Oc4ccc(Cl)cn4)cc3)c(C(N)=O)c2N)CCC12CC2	BTK	enzyme activity, inhibitor		0.0005 to 0.004
NC(=O)c1cccc(-c2cccc(OC(=O)NC3CCCCC3)c2)c1	Arylacetamide deacetylase (Homo sapiens, UniProt P22760)	enzyme activity, inhibitor		0.19
CC[C@H](C)[C@H](NC(C)=O)C(=O)N[C@@H](CCC(=O)O)C(=O)N[C@H](C(=O)N[C@H](C=O)CC(=O)O)[C@@H](C)O	Caspase-4 (Casp4, Mus musculus, UniProt P70343)	enzyme activity, inhibitor		0.086
N#Cc1ccc(N2CCN(S(=O)(=O)c3ccc(Cl)cc3)CC2)cc1NCc1ccncc1	Kir1 channel protein	ion flux, inhibitor		0.738
Cc1noc(-c2cc3cc(-c4nc(C(=O)NCc5ccccn5)[nH]c4C)ccc3[nH]2)n1	MMP14	enzyme activity, inhibitor		> 20
O=S(=O)(c1ccc(F)cc1)N1CCN(c2ccc(C(F)(F)F)c(NCc3ccncc3)c2)CC1	Kir1 channel protein	ion flux, inhibitor		4 to 9
Cc1ccc(C(=O)Nc2ccc(Oc3cc4cnn(C)c4cc3-c3cn[nH]c3)c(F)c2)c(=O)n1-c1ccc(F)cc1	Vascular endothelial growth factor receptor 1 (FLT1, Homo sapiens, UniProt P17948)	enzyme activity, inhibitor, radiometric		0.076
Cc1noc(-c2cc3cc(-c4nc(C(=O)NCc5ccccc5)[nH]c4C)ccc3[nH]2)n1	MMP14	enzyme activity, inhibitor		> 20
O=C1Nc2cc(Oc3ccc4c(c3)NC(=O)C4=O)ccc2C1=O	TGM2	enzyme activity, inhibitor		30 to 40
O=C1Nc2ccc(I)cc2/C1=C/c1cc(Br)c(O)c(Br)c1	TGM2	enzyme activity, inhibitor		50
COc1ccc2c(Oc3ccc4c(C(=O)Nc5ccccc5N)cccc4c3)ccnc2c1	BTK	enzyme activity, inhibitor		> 0.5
O=[N+]([O-])c1ccc(N2CCN(S(=O)(=O)c3ccc(F)cc3)CC2)cc1NCc1ccncc1	Kir1 channel protein	ion current, inhibitor, patch clamp		0.0497
COc1cc2c(NC3CCN(C)CC3)nc(N3CCCN(C)CC3)nc2cc1OCCOCCN(C)C	Lysine-specific demethylase 4E (KDM4E, Homo sapiens, UniProt B2RXH2)	enzyme activity, inhibitor		> 57
N#Cc1ccc(N2CCN(S(=O)(=O)c3ccc(F)cc3)CC2)cc1NCc1ccncc1	Kir1 channel protein	ion flux, inhibitor		0.361
Cc1noc(-c2cc3cc(-c4nc(C(=O)NCc5ccncc5)[nH]c4C)ccc3[nH]2)n1	MMP14	enzyme activity, inhibitor		> 20
O=C(Oc1nsnc1N1CCc2ccccc2C1)N1CCCCC1	Monoacylglycerol lipase ABHD6 (ABHD6, Homo sapiens, UniProt Q9BV23)	enzyme activity, inhibitor, fluorescence	lysate	0.46
O=[N+]([O-])c1ccc(N2CCN(S(=O)(=O)c3ccc(F)cc3)CC2)cc1NCc1cccnc1	Kir1 channel protein	ion flux, inhibitor		0.47
Cc1cc(O)cc(C)c1C[C@H](NC(=O)[C@@H]1CCCN1C(=O)[C@H](CCCNC(=N)N)NC(=O)[C@H](CCCNC(=N)N)N(C)C(=O)CNC(=O)[C@@H](CO)NC(=O)CNC(=O)[C@H](Cc1cn(CCNC(=O)[C@H](CC(C)C)NC(=O)[C@H](CC(C)C)NC(=O)C2OC2C(=O)O)nn1)NC(=O)CN1CCN(CC(=O)O)CCN(CC(=O)O)CCN(CC(=O)O)CC1)C(=O)N[C@H](C(=O)N[C@@H](CC(C)C)C(=O)O)C(C)(C)C (mixture of isomers)	Neurotensin receptor type 1 (NTSR1, Homo sapiens, UniProt P30989)	ligand displacement, radioligand		0.045
C=CC(=O)Nc1cc(Nc2nccc(Nc3cc(Cl)c(F)cc3C(C)(C)O)n2)c(OC)cc1N1CC[C@@H](N(C)C)C1	BTK	enzyme activity, inhibitor	with preincubation	0.213
O=c1c(O)c(-c2ccc(O)c(O)c2)oc2cc(O)cc(O)c12	Cytochrome P450 2E1 (CYP2E1, Homo sapiens, UniProt P05181)	enzyme activity, inhibitor, HPLC		104
Cc1noc(-c2cc3cc(-c4nc(C(=O)NCc5ccc(=O)[nH]c5)[nH]c4C)ccc3[nH]2)n1	MMP14	enzyme activity, inhibitor		> 24
CN1CCN(c2ccc(Nc3ncc4cc(C#N)c(=O)n(C5CCCC5)c4n3)cc2)CC1	Receptor tyrosine-protein kinase erbB-4 (ERBB4, Homo sapiens, UniProt Q15303)	enzyme activity, inhibitor		3.09
O=[N+]([O-])c1ccc(N2CCN(S(=O)(=O)c3ccc(Cl)cc3)CC2)cc1NCc1cccnc1	Kir1 channel protein	ion flux, inhibitor		1.47
CCC1(c2ccc(C)cc2)C(=O)N(C(=O)OC(C)C)N1C(=O)OC(C)C (stereo not shown)	Prolyl endopeptidase (Mus musculus, UniProt Q9QUR6)	enzyme activity, inhibitor		4.5
O=[N+]([O-])c1ccc(N2CCN(S(=O)(=O)c3ccc(Cl)cc3)CC2)cc1NCc1ccncc1	Kir1 channel protein	ion flux, inhibitor		0.75
Cn1nc(C(=O)NCc2ccc(C(=O)O)cc2)cc1-c1ccc2[nH]c(-c3cccnc3)cc2c1	MMP14	enzyme activity, inhibitor		> 20
